# From ChEMBL document CHEMBL4334465, “SAR Studies on Aromatic Acylhydrazone-Based Inhibitors of Fungal Sphingolipid Synthesis as Next-Generation Antifungal Agents” (J Med Chem, 2019)
# Active and inactive are the calls of the source. No cut-off for these calls is given here.
# Assays:
# [1] = system: Cryptococcus neoformans; assay: Inhibition of glucosylceramide synthesis in Cryptococcus neoformans H99 in presence of [3H]palmitate; assay type: functional, organism-based; conditions: var grubii H99
# [2] = system: Cryptococcus neoformans; assay: Antifungal activity against Cryptococcus neoformans H99 infected in CBA/J mouse assessed as increase in survival at 1.2 mg/kg, ip; assay type: functional, organism-based; conditions: var grubii H99
# [3] = system: J774; assay: Inhibition of glucosylceramide synthesis in mouse J774 cells in presence of [3H]palmitate; assay type: cell-based
# [4] = system: Candida parapsilosis; assay: Antifungal activity against Candida parapsilosis assessed as FICI in presence of fluconazole; assay type: functional
# Method in brief: (§1)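 Checkerboard combination scored by fractional inhibitory concentration index. Acylhydrazone serially diluted 16 to 0.015 μg/mL (11 dilutions). Partner drug in seven dilutions: fluconazole 12 to 0.19 μg/mL, amphotericin B 5 to 0.078 μg/mL, caspofungin, itraconazole or voriconazole 8 to 0.007 μg/mL.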
# [5] = system: Cryptococcus neoformans; assay: Fungicidal activity against Cryptococcus neoformans H99 measured up to 96 hrs by time-kill assay; assay type: functional, organism-based; conditions: var grubii H99
# Method in brief: (§2)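 Overnight C. neoformans washed in PBS and resuspended in HEPES-buffered YNB, pH 7.4. 2 × 10⁴ cells exposed to a range of drug concentrations in 10 mL with 0.5% DMSO final, at 37°C, 5% CO₂, shaking at 200 rpm. Aliquots sampled over 96 h, diluted and plated on YPD; CFU counted after 48 h at 30°C.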
# [6] = system: Candida albicans; assay: Antifungal activity against Candida albicans assessed as FICI in presence of fluconazole; assay type: functional; method in brief: as §1
# [7] = system: Aspergillus fumigatus; assay: Antifungal activity against Aspergillus fumigatus measured after 24 to 72 hrs; assay type: functional
# Method in brief: (§3)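 Modified CLSI broth microdilution with inoculum per M27A3. Compounds were serially diluted 32 to 0.03 μg/mL. Media: C. neoformans in HEPES-buffered YNB without amino acids (pH 7.0, 2% glucose); Candida strains in YNB without ammonium sulfate or amino acids plus 1% asparagine (pH 7.0, 2% glucose); A. fumigatus in RPMI (pH 7.0, 2% glucose).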
# [8] = system: HepG2; assay: Cytotoxicity against human HepG2 cells after 24 to 48 hrs by MTT assay; assay type: functional; conditions: read-out: LD50 (the source's name)
# Method in brief: (§4)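 A549 and HepG2 kept in DMEM with 10% FBS and 1% pen-strep. At passage 7, seeded at 10⁵ cells/well and allowed to adhere 14 h. Compound added at 0.03–128 μg/mL, untreated wells as controls. Incubation 37°C, 5% CO₂ for 24 or 48 h. MTT (5 mg/mL in PBS) added for 4 h, formazan dissolved in DMSO, OD570.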
# [9] = Selectivity index, ratio of LD50 for human A549 cells to MIC80 for Cryptococcus neoformans H99; assay type: toxicity; conditions: read-out: Selectivity Index
# Method in brief: (§5)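 SI = LD₅₀/MIC₈₀. Cytotoxicity: A549 or HepG2 cells (DMEM, 10% FBS, passage 7, 10⁵ cells/well) adhered 14 h, then exposed to 0.03–128 μg/mL for 24 or 48 h at 37°C, 5% CO₂; MTT 4 h, formazan dissolved in DMSO, read at 570 nm. MIC₈₀ against C. neoformans from broth microdilution in HEPES-buffered YNB, pH 7.0.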
# [10] = system: Candida albicans; assay: Antifungal activity against Candida albicans assessed as FICI in presence of caspofungin; assay type: functional; method in brief: as §1
# [11] = system: Pichia kudriavzevii; assay: Antifungal activity against Candida krusei 6258 assessed as FICI in presence of itraconazole; assay type: functional; method in brief: as §1
# [12] = system: Aspergillus fumigatus; assay: Antifungal activity against Aspergillus fumigatus assessed as FICI in presence of itraconazole; assay type: functional; method in brief: as §1
# [13] = system: Cryptococcus neoformans; assay: Antifungal activity against Cryptococcus neoformans H99 assessed as FICI in presence of amphotericin B; assay type: functional, var grubii H99; method in brief: as §1
# [14] = system: Pichia kudriavzevii; assay: Antifungal activity against fluconazole-resistant Candida krusei assessed as FICI in presence of caspofungin; assay type: functional
# Method in brief: (§6)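 Checkerboard in 96-well plate. Test compound diluted 16 to 0.015 μg/mL (11 dilutions) against the partner drug in seven dilutions: fluconazole 12 to 0.19 μg/mL, caspofungin, itraconazole or voriconazole 8 to 0.007 μg/mL. Fractional inhibitory concentration index (FICI) calculated from the combinations.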
# [15] = system: Candida parapsilosis; assay: Antifungal activity against Candida parapsilosis assessed as FICI in presence of caspofungin; assay type: functional; method in brief: as §1
# [16] = system: [Candida] auris; assay: Antifungal activity against Candida auris assessed as FICI in presence of itraconazole; assay type: functional, Candidozyma auris; method in brief: as §1
# [17] = system: Candida parapsilosis; assay: Antifungal activity against Candida parapsilosis measured after 24 to 72 hrs; assay type: functional; conditions: Lodderomyces parapsilosis; method in brief: as §3
# [18] = system: [Candida] auris; assay: Antifungal activity against Candida auris measured after 24 to 72 hrs; assay type: functional; conditions: Candidozyma auris; method in brief: as §3
# [19] = system: Pichia kudriavzevii; assay: Antifungal activity against fluconazole-resistant Candida krusei assessed as FICI in presence of itraconazole; assay type: functional; method in brief: as §6
# [20] = system: Cryptococcus neoformans; assay: Antifungal activity against Cryptococcus neoformans H99 assessed as FICI in presence of itraconazole; assay type: functional, var grubii H99; method in brief: as §1
# [21] = system: Cryptococcus neoformans; assay: Fungicidal activity against Cryptococcus neoformans H99 measured after 72 hrs by time-kill assay; assay type: functional, var grubii H99; method in brief: as §2
# [22] = system: Cryptococcus neoformans; assay: Antifungal activity against Cryptococcus neoformans H99 assessed as FICI in presence of fluconazole; assay type: functional, var grubii H99; method in brief: as §1
# [23] = system: Aspergillus fumigatus; assay: Antifungal activity against Aspergillus fumigatus assessed as FICI in presence of voriconazole; assay type: functional; method in brief: as §1
# [24] = system: Pichia kudriavzevii; assay: Antifungal activity against Candida krusei 6258 assessed as FICI in presence of voriconazole; assay type: functional; method in brief: as §1
# [25] = system: Candida albicans; assay: Antifungal activity against Candida albicans assessed as FICI in presence of itraconazole; assay type: functional; method in brief: as §1
# [26] = system: Pichia kudriavzevii; assay: Antifungal activity against Candida krusei measured after 24 to 72 hrs; assay type: functional
# Method in brief: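 MIC by modified CLSI broth microdilution. Candida strains grown in YNB without ammonium sulfate or amino acids with 1% asparagine, pH 7.0, 2% glucose. Inoculum per CLSI M27A3. Compound serially diluted 32 to 0.03 μg/mL. Incubation 37°C, 5% CO₂, 24–72 h, then OD450. MIC80 taken as the lowest concentration giving 80% growth inhibition versus untreated control.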
# [27] = system: [Candida] auris; assay: Antifungal activity against Candida auris assessed as FICI in presence of caspofungin; assay type: functional, Candidozyma auris; method in brief: as §1
# [28] = system: Cryptococcus neoformans; assay: Antifungal activity against Cryptococcus neoformans H99 assessed as FICI in presence of voriconazole; assay type: functional, var grubii H99; method in brief: as §1
# [29] = system: Pichia kudriavzevii; assay: Antifungal activity against Candida krusei 6258 assessed as FICI in presence of fluconazole; assay type: functional; method in brief: as §1
# [30] = system: Cryptococcus neoformans; assay: Antifungal activity against Cryptococcus neoformans H99 measured after 24 to 72 hrs; assay type: functional; conditions: var grubii H99; method in brief: as §3
# [31] = system: [Candida] auris; assay: Antifungal activity against Candida auris assessed as FICI in presence of voriconazole; assay type: functional, Candidozyma auris; method in brief: as §1
# [32] = system: [Candida] auris; assay: Antifungal activity against Candida auris assessed as FICI in presence of fluconazole; assay type: functional, Candidozyma auris; method in brief: as §1
# [33] = system: Candida parapsilosis; assay: Antifungal activity against Candida parapsilosis assessed as FICI in presence of voriconazole; assay type: functional; method in brief: as §1
# [34] = Selectivity index, ratio of LD50 for human HepG2 cells to MIC80 for Cryptococcus neoformans H99; assay type: toxicity; conditions: read-out: Selectivity Index; method in brief: as §5
# [35] = system: Candida parapsilosis; assay: Antifungal activity against Candida parapsilosis assessed as FICI in presence of itraconazole; assay type: functional; method in brief: as §1
# [36] = system: Candida albicans; assay: Antifungal activity against Candida albicans assessed as FICI in presence of voriconazole; assay type: functional; method in brief: as §1
# [37] = system: Pichia kudriavzevii; assay: Antifungal activity against Candida krusei 6258 assessed as FICI in presence of caspofungin; assay type: functional; method in brief: as §1
# [38] = system: Aspergillus fumigatus; assay: Antifungal activity against Aspergillus fumigatus assessed as FICI in presence of fluconazole; assay type: functional; method in brief: as §1
# [39] = system: Candida albicans; assay: Antifungal activity against Candida albicans measured after 24 to 72 hrs; assay type: functional; method in brief: as §3
# [40] = system: Pichia kudriavzevii; assay: Antifungal activity against fluconazole-resistant Candida krusei assessed as FICI in presence of voriconazole; assay type: functional; method in brief: as §6
# [41] = system: Pichia kudriavzevii; assay: Antifungal activity against fluconazole-resistant Candida krusei assessed as FICI in presence of fluconazole; assay type: functional; method in brief: as §6
# [42] = system: A549; assay: Cytotoxicity against human A549 cells after 24 to 48 hrs by MTT assay; assay type: functional; conditions: read-out: LD50 (the source's name); method in brief: as §4
structure (smiles),measurement,setting,value
Cc1ccccc1C(=O)N/N=C/c1cc(Br)ccc1O,inhibition,[1],Dose-dependent effect
same,Activity,[2],Active
same,inhibition (INH),[3],Dose-dependent effect
O=C(N/N=C/c1ccc(Br)cc1O)c1ccc(Br)cc1Br,fractional inhibitory concentration index (FICI),[4],1.002
same,Activity,[5],Dose-dependent effect
same,fractional inhibitory concentration index (FICI),[6],0.625
same,MIC80,[7],> 16 µg/mL
same,CC50,[8],128 µg/mL
same,selectivity ratio,[9],1070
same,fractional inhibitory concentration index (FICI),[10],0.502
same,fractional inhibitory concentration index (FICI),[11],1.063
same,fractional inhibitory concentration index (FICI),[12],0.484
same,fractional inhibitory concentration index (FICI),[13],0.086
same,fractional inhibitory concentration index (FICI),[14],2
same,fractional inhibitory concentration index (FICI),[15],2
same,fractional inhibitory concentration index (FICI),[16],0.508
same,MIC80,[17],8 µg/mL
same,MIC80,[18],> 16 µg/mL
same,fractional inhibitory concentration index (FICI),[19],0.252
same,fractional inhibitory concentration index (FICI),[20],0.072
same,MFC100,[21],0.06 µg/mL
same,fractional inhibitory concentration index (FICI),[22],0.065
same,fractional inhibitory concentration index (FICI),[23],0.515
same,fractional inhibitory concentration index (FICI),[24],1.25
same,fractional inhibitory concentration index (FICI),[25],0.128
same,MIC80,[26],> 16 µg/mL
same,fractional inhibitory concentration index (FICI),[27],2
same,fractional inhibitory concentration index (FICI),[28],0.072
same,fractional inhibitory concentration index (FICI),[29],2
same,MIC80,[30],0.06 µg/mL
same,fractional inhibitory concentration index (FICI),[31],1.016
same,fractional inhibitory concentration index (FICI),[32],2
same,fractional inhibitory concentration index (FICI),[33],0.076
same,selectivity ratio,[34],2130
same,fractional inhibitory concentration index (FICI),[35],0.124
same,fractional inhibitory concentration index (FICI),[36],0.256
same,fractional inhibitory concentration index (FICI),[37],2
same,fractional inhibitory concentration index (FICI),[38],2
same,MIC80,[39],> 16 µg/mL
same,fractional inhibitory concentration index (FICI),[40],0.281
same,fractional inhibitory concentration index (FICI),[41],2
same,CC50,[42],64 µg/mL
